ChEMBL document CHEMBL1914406, “Inhibitory effect of novel 5-O-acyl juglones on mammalian DNA polymerase activity, cancer cell growth and inflammatory response” (Bioorg Med Chem, 2011)
The source made the active and inactive calls. The calls are words filed in the database; no cut-off is given here.

tested on: Nucleic Acid; test: Binding affinity to DNA assessed as thermal transition of DNA relative to control; format: nucleic-acid assay; conditions: not given

Row | SMILES | Activity
1 | CCC(=O)Oc1cccc2c1C(=O)C=CC2=O | inactive
2 | CCCCCC(=O)Oc1cccc2c1C(=O)C=CC2=O | inactive
3 | CCCCC/C=C\C/C=C\CCCCCCCC(=O)Oc1cccc2c1C(=O)C=CC2=O | inactive
4 | CC/C=C\C/C=C\C/C=C\C/C=C\C/C=C\CCCC(=O)Oc1cccc2c1C(=O)C=CC2=O | inactive

tested on: RAW264.7; test: Cytotoxicity against mouse RAW264.7 cells at 5 uM; format: cell-based; conditions: raw264.7, 5 µM

Row | SMILES | Activity
5 | CCC(=O)Oc1cccc2c1C(=O)C=CC2=O | Non-toxic
6 | CCCCCC(=O)Oc1cccc2c1C(=O)C=CC2=O | Non-toxic
7 | CCCCC/C=C\C/C=C\CCCCCCCC(=O)Oc1cccc2c1C(=O)C=CC2=O | Non-toxic
8 | CC/C=C\C/C=C\C/C=C\C/C=C\C/C=C\CCCC(=O)Oc1cccc2c1C(=O)C=CC2=O | Non-toxic

tested on: not listed separately; test: Cytotoxicity against mouse RAW264.7 cells; format: cell-based; conditions: read-out: LD50 (the source's name)

Row | SMILES | CC50 [µM]
9 | CCC(=O)Oc1cccc2c1C(=O)C=CC2=O | > 10
10 | CCCCCC(=O)Oc1cccc2c1C(=O)C=CC2=O | > 10
11 | CCCCC/C=C\C/C=C\CCCCCCCC(=O)Oc1cccc2c1C(=O)C=CC2=O | > 10
12 | CC/C=C\C/C=C\C/C=C\C/C=C\C/C=C\CCCC(=O)Oc1cccc2c1C(=O)C=CC2=O | > 10

tested on: Mus musculus; test: Antiinflammatory activity in mouse assessed as inhibition of TPA-induced mouse ear edema at 500 ug/ear administered 30 mins before TPA challenge measured after 7 hrs relative to untreated control; format: functional, organism-based; conditions: not given
In short: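 Compound (500 µg) applied to one mouse ear; 30 min later TPA (0.5 µg) applied to both ears. Edema scored after 7 h and expressed as percentage of edema. Mean ± SE, n = 6.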

Row | SMILES | Activity
13 | CCC(=O)Oc1cccc2c1C(=O)C=CC2=O | Active
14 | CCCCCC(=O)Oc1cccc2c1C(=O)C=CC2=O | Active
15 | CCCCC/C=C\C/C=C\CCCCCCCC(=O)Oc1cccc2c1C(=O)C=CC2=O | Active
16 | CC/C=C\C/C=C\C/C=C\C/C=C\C/C=C\CCCC(=O)Oc1cccc2c1C(=O)C=CC2=O | Active

target: T1, DNA polymerase lambda (Homo sapiens) (UniProt Q9UGP5); test: Inhibition of recombinant His-tagged human DNA polymerase lambda using poly(dA)/oligo(dT)18 (A/T = 2/1) and dTTP as the DNA template-primer and nucleotide substrate at 10 uM after 60 mins; conditions: not given
T1 sequence (whole entry): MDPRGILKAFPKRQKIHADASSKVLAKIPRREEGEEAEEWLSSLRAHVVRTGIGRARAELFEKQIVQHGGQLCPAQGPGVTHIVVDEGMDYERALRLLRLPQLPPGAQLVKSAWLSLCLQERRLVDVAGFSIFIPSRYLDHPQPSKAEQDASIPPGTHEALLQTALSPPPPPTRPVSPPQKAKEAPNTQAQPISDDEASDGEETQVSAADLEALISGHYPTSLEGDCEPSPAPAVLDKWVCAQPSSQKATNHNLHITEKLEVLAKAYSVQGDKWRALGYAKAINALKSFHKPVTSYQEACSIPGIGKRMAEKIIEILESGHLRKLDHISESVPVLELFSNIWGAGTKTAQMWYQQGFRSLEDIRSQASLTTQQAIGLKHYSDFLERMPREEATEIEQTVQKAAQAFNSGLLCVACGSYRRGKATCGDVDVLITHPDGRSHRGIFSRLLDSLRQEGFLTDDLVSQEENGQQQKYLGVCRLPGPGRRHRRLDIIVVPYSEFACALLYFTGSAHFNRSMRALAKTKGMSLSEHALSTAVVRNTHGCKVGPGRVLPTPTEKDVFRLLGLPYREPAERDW
In short: (§1)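 Compound in DMSO, sonicated 30 s. Premixed 0 °C, 10 min with enzyme (0.05 units) in 50 mM Tris-HCl pH 7.5, 1 mM DTT, 50% glycerol, 0.1 mM EDTA, then added to standard reaction mixture. Template-primers: poly(dA)/oligo(dT)18 (2/1) for pols, oligo(dT)18 for TdT, poly(rA)/oligo(dT)18 for HIV-1 RT, with [3H]dTTP. 60 min at 37 °C (Taq 74 °C). Activity relative to no-inhibitor control; mean ± SE of three experiments.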

Row | SMILES | inhibition
17 | CCC(=O)Oc1cccc2c1C(=O)C=CC2=O | Active
18 | CCCCCC(=O)Oc1cccc2c1C(=O)C=CC2=O | Active
19 | CCCCC/C=C\C/C=C\CCCCCCCC(=O)Oc1cccc2c1C(=O)C=CC2=O | Active
20 | CC/C=C\C/C=C\C/C=C\C/C=C\C/C=C\CCCC(=O)Oc1cccc2c1C(=O)C=CC2=O | Active

species on record: Bos taurus; test: Inhibition of calf DNA polymerase alpha using poly(dA)/oligo(dT)18 (A/T = 2/1) and dTTP as the DNA template-primer and nucleotide substrate at 10 uM after 60 mins; conditions: not given; in short: as §1

Row | SMILES | inhibition
21 | CCC(=O)Oc1cccc2c1C(=O)C=CC2=O | Active
22 | CCCCCC(=O)Oc1cccc2c1C(=O)C=CC2=O | Active
23 | CCCCC/C=C\C/C=C\CCCCCCCC(=O)Oc1cccc2c1C(=O)C=CC2=O | Active
24 | CC/C=C\C/C=C\C/C=C\C/C=C\C/C=C\CCCC(=O)Oc1cccc2c1C(=O)C=CC2=O | Active

species on record: Homo sapiens; test: Inhibition of histidine-tagged human DNA polymerase gamma using poly(dA)/oligo(dT)18 (A/T = 2/1) and dTTP as the DNA template-primer and nucleotide substrate at 10 uM after 60 mins; conditions: not given; in short: as §1

Row | SMILES | inhibition
25 | CCC(=O)Oc1cccc2c1C(=O)C=CC2=O | Active
26 | CCCCCC(=O)Oc1cccc2c1C(=O)C=CC2=O | Active
27 | CCCCC/C=C\C/C=C\CCCCCCCC(=O)Oc1cccc2c1C(=O)C=CC2=O | Active
28 | CC/C=C\C/C=C\C/C=C\C/C=C\C/C=C\CCCC(=O)Oc1cccc2c1C(=O)C=CC2=O | Active

target: T2, DNA polymerase kappa (Homo sapiens) (UniProt Q9UBT6); test: Inhibition of C-terminal His6-tagged human DNA polymerase kappa (amino acids 1 to 560) using poly(dA)/oligo(dT)18 (A/T = 2/1) and dTTP as the DNA template-primer and nucleotide substrate at 10 uM after 60 mins; conditions: not given
T2 sequence (whole entry): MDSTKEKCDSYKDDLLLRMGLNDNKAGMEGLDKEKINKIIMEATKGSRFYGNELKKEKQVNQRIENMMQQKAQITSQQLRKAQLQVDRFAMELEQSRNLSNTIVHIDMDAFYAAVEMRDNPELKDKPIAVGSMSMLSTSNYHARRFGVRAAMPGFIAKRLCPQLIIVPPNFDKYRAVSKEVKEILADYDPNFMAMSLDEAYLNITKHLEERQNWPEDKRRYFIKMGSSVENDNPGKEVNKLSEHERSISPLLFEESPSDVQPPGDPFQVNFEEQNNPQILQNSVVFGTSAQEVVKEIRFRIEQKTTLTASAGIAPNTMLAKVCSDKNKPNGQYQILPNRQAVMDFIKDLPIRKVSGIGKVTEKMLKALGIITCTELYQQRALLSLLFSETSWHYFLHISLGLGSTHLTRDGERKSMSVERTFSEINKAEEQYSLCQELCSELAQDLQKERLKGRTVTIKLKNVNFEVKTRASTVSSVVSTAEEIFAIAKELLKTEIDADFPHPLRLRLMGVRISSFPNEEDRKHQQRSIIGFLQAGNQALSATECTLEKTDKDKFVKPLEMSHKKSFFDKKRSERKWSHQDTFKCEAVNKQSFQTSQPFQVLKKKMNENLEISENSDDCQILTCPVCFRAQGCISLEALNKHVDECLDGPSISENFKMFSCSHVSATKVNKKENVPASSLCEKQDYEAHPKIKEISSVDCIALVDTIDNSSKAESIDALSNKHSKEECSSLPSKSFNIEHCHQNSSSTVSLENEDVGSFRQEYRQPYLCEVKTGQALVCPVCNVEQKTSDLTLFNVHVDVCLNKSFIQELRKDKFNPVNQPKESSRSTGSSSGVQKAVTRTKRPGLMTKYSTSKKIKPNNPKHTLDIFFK

Row | SMILES | inhibition
29 | CCC(=O)Oc1cccc2c1C(=O)C=CC2=O | Active
30 | CCCCCC(=O)Oc1cccc2c1C(=O)C=CC2=O | Active
31 | CCCCC/C=C\C/C=C\CCCCCCCC(=O)Oc1cccc2c1C(=O)C=CC2=O | Active
32 | CC/C=C\C/C=C\C/C=C\C/C=C\C/C=C\CCCC(=O)Oc1cccc2c1C(=O)C=CC2=O | Active

species on record: Bos taurus; test: Inhibition of calf DNA polymerase alpha using bovine deoxyribonuclease 1-treated DNA and dNTP as the DNA template-primer and nucleotide substrate at 10 uM after 60 mins; conditions: not given

Row | SMILES | inhibition
33 | CCC(=O)Oc1cccc2c1C(=O)C=CC2=O | Active
34 | CCCCCC(=O)Oc1cccc2c1C(=O)C=CC2=O | Active
35 | CCCCC/C=C\C/C=C\CCCCCCCC(=O)Oc1cccc2c1C(=O)C=CC2=O | Active
36 | CC/C=C\C/C=C\C/C=C\C/C=C\C/C=C\CCCC(=O)Oc1cccc2c1C(=O)C=CC2=O | Active

species on record: Homo sapiens; test: Inhibition of histidine-tagged human DNA polymerase gamma using bovine deoxyribonuclease 1-treated DNA and dNTP as the DNA template-primer and nucleotide substrate at 10 uM after 60 mins; conditions: not given

Row | SMILES | inhibition
37 | CCC(=O)Oc1cccc2c1C(=O)C=CC2=O | Active
38 | CCCCCC(=O)Oc1cccc2c1C(=O)C=CC2=O | Active
39 | CCCCC/C=C\C/C=C\CCCCCCCC(=O)Oc1cccc2c1C(=O)C=CC2=O | Active
40 | CC/C=C\C/C=C\C/C=C\C/C=C\C/C=C\CCCC(=O)Oc1cccc2c1C(=O)C=CC2=O | Active

target: T2, DNA polymerase kappa (Homo sapiens); test: Inhibition of C-terminal His6-tagged human DNA polymerase kappa (amino acids 1 to 560) using bovine deoxyribonuclease 1-treated DNA and dNTP as the DNA template-primer and nucleotide substrate at 10 uM after 60 mins; conditions: not given

Row | SMILES | inhibition
41 | CCC(=O)Oc1cccc2c1C(=O)C=CC2=O | Active
42 | CCCCCC(=O)Oc1cccc2c1C(=O)C=CC2=O | Active
43 | CCCCC/C=C\C/C=C\CCCCCCCC(=O)Oc1cccc2c1C(=O)C=CC2=O | Active
44 | CC/C=C\C/C=C\C/C=C\C/C=C\C/C=C\CCCC(=O)Oc1cccc2c1C(=O)C=CC2=O | Active

target: T1, DNA polymerase lambda (Homo sapiens); test: Inhibition of recombinant His-tagged human DNA polymerase lambda using bovine deoxyribonuclease 1-treated DNA and dNTP as the DNA template-primer and nucleotide substrate at 10 uM after 60 mins; conditions: not given

Row | SMILES | inhibition
45 | CCC(=O)Oc1cccc2c1C(=O)C=CC2=O | Active
46 | CCCCCC(=O)Oc1cccc2c1C(=O)C=CC2=O | Active
47 | CCCCC/C=C\C/C=C\CCCCCCCC(=O)Oc1cccc2c1C(=O)C=CC2=O | Active
48 | CC/C=C\C/C=C\C/C=C\C/C=C\C/C=C\CCCC(=O)Oc1cccc2c1C(=O)C=CC2=O | Active
